Experimental data from ChEMBL document CHEMBL1268976, “Stereocontrolled facile synthesis and antimicrobial activity of oximes and oxime ethers of diversely substituted bispidines” (2010).
Converted amounts (≈) assume the structure as drawn.

How the values were obtained:
Assay type in all cases: functional
Klebsiella pneumoniae = assay: Antibacterial activity against Klebsiella pneumoniae by broth microdilution method
How it was run: (§1)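 In vitro broth microdilution following the NCCLS standard for bacteria (M7-A5). The test panel was Bacillus subtilis, Staphylococcus aureus, Klebsiella pneumoniae and Pseudomonas aeruginosa.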

Pseudomonas aeruginosa = assay: Antibacterial activity against Pseudomonas aeruginosa by broth microdilution method; how it was run: as §1
Cryptococcus neoformans = assay: Antimicrobial activity against Cryptococcus neoformans by broth microdilution method
How it was run: (§2)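 Fungal panel of Candida albicans, Candida parapsilosis, Aspergillus niger and Cryptococcus neoformans, tested in vitro by standard NCCLS broth microdilution. The yeast susceptibility reference cited is M27-A.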

Staphylococcus aureus = assay: Antibacterial activity against Staphylococcus aureus by broth microdilution method; how it was run: as §1
Bacillus subtilis = assay: Antibacterial activity against Bacillus subtilis by broth microdilution method; how it was run: as §1
Candida albicans = assay: Antifungal activity against Candida albicans by broth microdilution method; how it was run: as §2
Candida parapsilosis = assay: Antifungal activity against Candida parapsilosis by broth microdilution method; conditions: Lodderomyces parapsilosis; how it was run: as §2
Aspergillus niger = assay: Antifungal activity against Aspergillus niger by broth microdilution method; how it was run: as §2

| Molecule | MIC90 (Klebsiella pneumoniae) [µg/mL] | MIC90 (Pseudomonas aeruginosa) [µg/mL] | MIC90 (Cryptococcus neoformans) [µg/mL] | MIC90 (Staphylococcus aureus) [µg/mL] | MIC90 (Bacillus subtilis) [µg/mL] | MIC90 (Candida albicans) [µg/mL] | MIC90 (Candida parapsilosis) [µg/mL] | MIC90 (Aspergillus niger) [µg/mL] |
| --- | --- | --- | --- | --- | --- | --- | --- | --- |
| C=CCOc1ccc(C2NC(c3ccc(OCC=C)cc3)C3C(=NOC)C2C(c2ccc(OCC=C)cc2)NC3c2ccc(OCC=C)cc2)cc1 (stereo not drawn) | 16 (≈ 22.9 µM) | 64 (≈ 91.7 µM) | > 128 | > 128 | 64 (≈ 91.7 µM) | > 128 | 32 (≈ 45.9 µM) | 64 (≈ 91.7 µM) |
| CSc1ccc(C2NC(c3ccc(SC)cc3)C3C(=NO)C2C(c2ccc(SC)cc2)NC3c2ccc(SC)cc2)cc1 (stereo not drawn) | 32 (≈ 49.7 µM) | 16 (≈ 24.8 µM) | 32 (≈ 49.7 µM) | > 128 | > 128 | 32 (≈ 49.7 µM) | 32 (≈ 49.7 µM) | 16 (≈ 24.8 µM) |
| CCc1ccc(C2NC(c3ccc(CC)cc3)C3C(=NO)C2C(c2ccc(CC)cc2)NC3c2ccc(CC)cc2)cc1 (stereo not drawn) | > 128 | 32 (≈ 56 µM) | > 128 | > 128 | > 128 | > 128 | 64 (≈ 112 µM) | > 128 |
| ON=C1C2C(c3ccccc3Br)NC(c3ccccc3Br)C1C(c1ccccc1Br)NC2c1ccccc1Br (stereo not drawn) | > 128 | > 128 | > 128 | > 128 | > 128 | > 128 | > 128 | > 128 |
| CON=C1C2C(c3ccc(F)cc3)NC(c3ccc(F)cc3)C1C(c1ccc(F)cc1)NC2c1ccc(F)cc1 (stereo not drawn) | 16 (≈ 29.3 µM) | 4 (≈ 7.33 µM) | 32 (≈ 58.7 µM) | 8 (≈ 14.7 µM) | 64 (≈ 117 µM) | 2 (≈ 3.67 µM) | > 128 | 2 (≈ 3.67 µM) |
| CON=C1C2C(c3ccc(OC)cc3)NC(c3ccc(OC)cc3)C1C(c1ccc(OC)cc1)NC2c1ccc(OC)cc1 (stereo not drawn) | > 128 | 16 (≈ 26.9 µM) | 16 (≈ 26.9 µM) | 32 (≈ 53.9 µM) | 64 (≈ 108 µM) | > 128 | 128 (≈ 216 µM) | 16 (≈ 26.9 µM) |
| Cc1ccccc1C1NC(c2ccccc2C)C2C(=NO)C1C(c1ccccc1C)NC2c1ccccc1C (stereo not drawn) | > 128 | 32 (≈ 62.1 µM) | > 128 | 128 (≈ 248 µM) | > 128 | 64 (≈ 124 µM) | 8 (≈ 15.5 µM) | 64 (≈ 124 µM) |
| CON=C1C2C(c3ccc(OCc4ccccc4)cc3)NC(c3ccc(OCc4ccccc4)cc3)C1C(c1ccc(OCc3ccccc3)cc1)NC2c1ccc(OCc2ccccc2)cc1 (stereo not drawn) | 64 (≈ 71.3 µM) | > 128 | > 128 | > 128 | > 128 | > 128 | > 128 | 64 (≈ 71.3 µM) |
| ON=C1C2C(c3cccc(F)c3)NC(c3cccc(F)c3)C1C(c1cccc(F)c1)NC2c1cccc(F)c1 (stereo not drawn) | 64 (≈ 120 µM) | 64 (≈ 120 µM) | > 128 | > 128 | 128 (≈ 241 µM) | 32 (≈ 60.2 µM) | > 128 | 64 (≈ 120 µM) |
| CCCOc1ccc(C2NC(c3ccc(OCCC)cc3)C3C(=NO)C2C(c2ccc(OCCC)cc2)NC3c2ccc(OCCC)cc2)cc1 (stereo not drawn) | 64 (≈ 92.5 µM) | 64 (≈ 92.5 µM) | 32 (≈ 46.2 µM) | > 128 | > 128 | > 128 | > 128 | 32 (≈ 46.2 µM) |
| ON=C1C2C(c3ccccc3)NC(c3ccccc3)C1C(c1ccccc1)NC2c1ccccc1 (stereo not drawn) | > 128 | > 128 | > 128 | > 128 | > 128 | > 128 | > 128 | > 128 |
| ON=C1C2C(c3cccc(Oc4ccccc4)c3)NC(c3cccc(Oc4ccccc4)c3)C1C(c1cccc(Oc3ccccc3)c1)NC2c1cccc(Oc2ccccc2)c1 (stereo not drawn) | > 128 | > 128 | > 128 | > 128 | > 128 | 128 (≈ 155 µM) | 128 (≈ 155 µM) | > 128 |
| CON=C1C2C(c3cccc(Cl)c3)NC(c3cccc(Cl)c3)C1C(c1cccc(Cl)c1)NC2c1cccc(Cl)c1 (stereo not drawn) | 64 (≈ 105 µM) | > 128 | > 128 | > 128 | > 128 | > 128 | > 128 | 64 (≈ 105 µM) |
| CON=C1C2C(c3cccc(Oc4ccccc4)c3)NC(c3cccc(Oc4ccccc4)c3)C1C(c1cccc(Oc3ccccc3)c1)NC2c1cccc(Oc2ccccc2)c1 (stereo not drawn) | > 128 | > 128 | > 128 | > 128 | > 128 | 64 (≈ 76 µM) | 128 (≈ 152 µM) | 128 (≈ 152 µM) |
| GENTAMICIN | 2 | 16 | – | 4 | 16 | – | – | – |
| C=CCOc1ccc(C2NC(c3ccc(OCC=C)cc3)C3C(=NO)C2C(c2ccc(OCC=C)cc2)NC3c2ccc(OCC=C)cc2)cc1 (stereo not drawn) | 64 (≈ 93.6 µM) | > 128 | > 128 | > 128 | 128 (≈ 187 µM) | > 128 | 64 (≈ 93.6 µM) | 64 (≈ 93.6 µM) |

| Molecule | MIC90 (Klebsiella pneumoniae) [µg/mL] | MIC90 (Pseudomonas aeruginosa) [µg/mL] | MIC90 (Cryptococcus neoformans) [µg/mL] | MIC90 (Staphylococcus aureus) [µg/mL] | MIC90 (Bacillus subtilis) [µg/mL] | MIC90 (Candida albicans) [µg/mL] | MIC90 (Candida parapsilosis) [µg/mL] | MIC90 (Aspergillus niger) [µg/mL] |
| --- | --- | --- | --- | --- | --- | --- | --- | --- |
| CON=C1C2C(c3cccc(F)c3)NC(c3cccc(F)c3)C1C(c1cccc(F)c1)NC2c1cccc(F)c1 (stereo not drawn) | 64 (≈ 117 µM) | 16 (≈ 29.3 µM) | > 128 | > 128 | > 128 | 32 (≈ 58.7 µM) | > 128 | 16 (≈ 29.3 µM) |
| ON=C1C2C(c3cccc(Br)c3)NC(c3cccc(Br)c3)C1C(c1cccc(Br)c1)NC2c1cccc(Br)c1 (stereo not drawn) | > 128 | > 128 | > 128 | > 128 | > 128 | > 128 | > 128 | > 128 |
| CON=C1C2C(c3cccc(Br)c3)NC(c3cccc(Br)c3)C1C(c1cccc(Br)c1)NC2c1cccc(Br)c1 (stereo not drawn) | > 128 | > 128 | > 128 | > 128 | > 128 | > 128 | > 128 | > 128 |
| ON=C1C2C(c3cccc(Cl)c3)NC(c3cccc(Cl)c3)C1C(c1cccc(Cl)c1)NC2c1cccc(Cl)c1 (stereo not drawn) | > 128 | 64 (≈ 107 µM) | > 128 | > 128 | > 128 | > 128 | > 128 | 64 (≈ 107 µM) |
| ON=C1C2C(c3ccc(Cl)cc3)NC(c3ccc(Cl)cc3)C1C(c1ccc(Cl)cc1)NC2c1ccc(Cl)cc1 (stereo not drawn) | 16 (≈ 26.8 µM) | 32 (≈ 53.6 µM) | > 128 | 64 (≈ 107 µM) | > 128 | 8 (≈ 13.4 µM) | 128 (≈ 214 µM) | 64 (≈ 107 µM) |
| CON=C1C2C(c3ccc(C(C)C)cc3)NC(c3ccc(C(C)C)cc3)C1C(c1ccc(C(C)C)cc1)NC2c1ccc(C(C)C)cc1 (stereo not drawn) | 128 (≈ 199 µM) | 16 (≈ 24.9 µM) | > 128 | 128 (≈ 199 µM) | > 128 | 128 (≈ 199 µM) | 8 (≈ 12.5 µM) | 128 (≈ 199 µM) |
| ON=C1C2C(c3ccc(OCc4ccccc4)cc3)NC(c3ccc(OCc4ccccc4)cc3)C1C(c1ccc(OCc3ccccc3)cc1)NC2c1ccc(OCc2ccccc2)cc1 (stereo not drawn) | > 128 | > 128 | > 128 | > 128 | > 128 | > 128 | > 128 | 128 (≈ 145 µM) |
| COc1ccc(C2NC(c3ccc(OC)cc3)C3C(=NO)C2C(c2ccc(OC)cc2)NC3c2ccc(OC)cc2)cc1 (stereo not drawn) | 64 (≈ 110 µM) | 16 (≈ 27.6 µM) | 64 (≈ 110 µM) | 64 (≈ 110 µM) | > 128 | > 128 | 64 (≈ 110 µM) | 16 (≈ 27.6 µM) |
| CON=C1C2C(c3ccccc3Cl)NC(c3ccccc3Cl)C1C(c1ccccc1Cl)NC2c1ccccc1Cl (stereo not drawn) | 4 (≈ 6.54 µM) | 16 (≈ 26.2 µM) | 16 (≈ 26.2 µM) | 16 (≈ 26.2 µM) | > 128 | 16 (≈ 26.2 µM) | > 128 | 2 (≈ 3.27 µM) |
| CON=C1C2C(c3ccccc3Br)NC(c3ccccc3Br)C1C(c1ccccc1Br)NC2c1ccccc1Br (stereo not drawn) | > 128 | > 128 | > 128 | > 128 | > 128 | > 128 | 64 (≈ 81.1 µM) | > 128 |
| CCOc1ccc(C2NC(c3ccc(OCC)cc3)C3C(=NOC)C2C(c2ccc(OCC)cc2)NC3c2ccc(OCC)cc2)cc1 (stereo not drawn) | 32 (≈ 49.2 µM) | 32 (≈ 49.2 µM) | 16 (≈ 24.6 µM) | > 128 | > 128 | > 128 | 128 (≈ 197 µM) | 8 (≈ 12.3 µM) |
| CON=C1C2C(c3ccc(Cl)cc3)NC(c3ccc(Cl)cc3)C1C(c1ccc(Cl)cc1)NC2c1ccc(Cl)cc1 (stereo not drawn) | 4 (≈ 6.54 µM) | 8 (≈ 13.1 µM) | > 128 | 32 (≈ 52.3 µM) | 128 (≈ 209 µM) | 4 (≈ 6.54 µM) | > 128 | 16 (≈ 26.2 µM) |
| CC(C)c1ccc(C2NC(c3ccc(C(C)C)cc3)C3C(=NO)C2C(c2ccc(C(C)C)cc2)NC3c2ccc(C(C)C)cc2)cc1 (stereo not drawn) | 128 (≈ 204 µM) | 16 (≈ 25.5 µM) | > 128 | 128 (≈ 204 µM) | > 128 | > 128 | 32 (≈ 51 µM) | > 128 |
| COc1cccc(C2NC(c3cccc(OC)c3)C3C(=NO)C2C(c2cccc(OC)c2)NC3c2cccc(OC)c2)c1 (stereo not drawn) | > 128 | 128 (≈ 221 µM) | > 128 | > 128 | > 128 | > 128 | > 128 | 64 (≈ 110 µM) |
| CON=C1C2C(c3ccccc3F)NC(c3ccccc3F)C1C(c1ccccc1F)NC2c1ccccc1F (stereo not drawn) | 16 (≈ 29.3 µM) | 4 (≈ 7.33 µM) | > 128 | 64 (≈ 117 µM) | 32 (≈ 58.7 µM) | 8 (≈ 14.7 µM) | 64 (≈ 117 µM) | 4 (≈ 7.33 µM) |
| OC(Cn1cncn1)(Cn1cncn1)c1ccc(F)cc1F [FLUCONAZOLE] | – | – | 2 (≈ 6.53 µM) | – | – | 1 (≈ 3.27 µM) | 2 (≈ 6.53 µM) | 4 (≈ 13.1 µM) |
